# Bioassay records: PubChem BioAssay, several laboratories
# HCV NS3 hel inh: blocks Hepatitis C virus NS3 helicase unwinding; actives 0.56% (n = 290,000); NS3 helicase DNA unwinding, Cy5 molecular beacon fluorescence; AID 1800; inhibition, % at 10.9 µM;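 active = inhibition above the mean of all tested compounds plus 3 SD, set per campaign, cut at about 35% in these data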;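 note: 0% = DMSO wells and 100% = thioflavine S control wells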
#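 assay system = NS3 helicase fragment of HCV | buffer or medium = MOPS pH 6.5, MgCl2, DTT, Tween20, BSA | timing = 60 min unwinding reaction at 25 °C after ATP addition | signal = Cy5 beacon fluorescence read at start and 1 h | read-out basis = % inhibition of unwinding | control set = low DMSO, high thioflavine S at 110 µM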
# DNMT1 block: DNMT1 (human) enzyme inhibition. AID 588458. DNMT1 molecular beacon, Hinp1I cleavage, fluorescence. actives 0.83% (n = 360,000). inhibition (reported as % activation of signal), % at 10 µM. P26358
# NSD2 inh: blocks human histone methyltransferase NSD2; NSD2 peptide methylation, AlphaScreen, 120 min; inhibition, % at 12.5 µM; O96028; actives 0.54% (n = 310,000)
# Casp6 inh: inhibitors of human caspase-6; purified caspase-6, Z-VEID-R110 cleavage fluorescence; inhibition, % at 12.5 µM; actives 0.53% (n = 350,000); AID 686996;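 active = mean inhibition across replicates at least about 35%, with every replicate also reaching that limit, limit read from the data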;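 note: 0% = median of neutral control wells and 100% = no fluorescence left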
# DNMT1 interf DR: beacon fluorescence artifact, dose response counter-screen; shares compounds with DNMT1 block; molecular beacon fluorescence, spectral interference counter-screen; IC50, µM; 200 tested, under 10 active; call rule not given here
# DNMT1 inh conf: confirmation of human DNMT1 inhibitors; shares compounds with DNMT1 block; DNMT1 molecular beacon HinP1I cleavage, fluorescence; inhibition, % at 10 µM; actives 8% (n = 2,300); AID 602385;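 active = average inhibition of at least 30% in the single-concentration confirmation test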
# DNMT1 interf: beacon fluorescence artifact counter-screen | shares compounds with DNMT1 block | DNMT1 molecular beacon spectral interference counterscreen, fluorescence 485/520 | activation (fluorescence interference), % at 10 µM | actives 1% (n = 2,300);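 active = activation of at least 30% at 10 µM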;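 note: DNMT1 catalytic domain with a HinP1I cleavage step and a FAM/dabcyl DNA beacon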
# Active calls of the source: *; / = no result given. This is a sample that favours compounds with a hit; in the whole collection about 1.5% have one here. Cut-off read from the data, not from the text of the source, unless noted: active = inhibition above about 50%; inactive = the rest.
SMILES,HCV NS3 hel inh,DNMT1 block,NSD2 inh,Casp6 inh,DNMT1 inh conf,DNMT1 interf,others
Cc1ccc(NC(=O)c2ccc3c(c2)C(=O)N(c2ccccc2C)C3=O)nc1,/,79.6*,-0.9,2.1,2.4,3.4,
Cc1[nH]n(C)c(=O)c1[N+](=O)[O-],-4.9,55.6*,-3.0,-8.1,1.8,2.8,
COc1ccc(NC(=O)N(C)C[C@H]2OCCCC[C@@H](C)Oc3ccc(NC(=O)Cc4ccccc4)cc3C(=O)N([C@H](C)CO)C[C@@H]2C)cc1,/,/,/,7.4,/,/,
C[C@@H]1CN([C@@H](C)CO)C(=O)c2cccc(NC(=O)Nc3ccc4c(c3)OCO4)c2O[C@H]1CN(C)Cc1ccc(Oc2ccccc2)cc1,/,/,/,2.6,/,/,
O=C(Nc1cccc(S(=O)(=O)NC2=NCCC2)c1)c1cc(-c2ccco2)nc2ccccc12,44.8*,99.4*,21.4,3.5,55.5*,-2.2,DNMT1 interf DR=>99
COCC#Cc1ccc([C@@H]2[C@@H](CO)N3C(=O)CN(C(=O)C4CCCC4)C[C@H]23)cc1,/,/,/,2.0,/,/,
O=C(c1ccccc1)N1N=C(c2ccccc2)CC1c1cccs1 (stereo not drawn),-3.8,89.3*,33.8,-0.7,0.8,3.6,
CCc1noc(C)c1C(=O)OCC(=O)Nc1cccc(C)c1,/,76.5*,-3.3,-1.1,3.1,2.6,
Cc1cccc(N2CC(C(=O)Nc3nnc(SCC(=O)Nc4nccs4)s3)CC2=O)c1 (stereo not drawn),2.5,53.2*,12.2,/,-1.4,-0.3,
COc1ccc(C(=O)NCC(=O)Nc2ccc(-c3ccccc3)cc2)cc1,-1.5,53.0*,/,-1.6,0.6,-4.3,
Cc1ccc(C(=O)c2coc3c2C(=O)C(=O)c2ccccc2-3)cc1,14.8,-6.4,-3.1,/,/,/,
Cc1c(Cl)cccc1NC(=S)NCc1cccn1C,2.5,-15.8,0.1,/,/,/,
COc1cc(OC)cc(-n2nnnc2SCC(=O)N2CCCC2)c1,5.5,-1.6,1.4,/,/,/,
COc1cc(OC)c2ccc(=O)oc2c1C(CC(=O)N1CCCC1)c1ccc2c(c1)OCO2 (stereo not drawn),/,72.2*,/,10.3,-0.1,-3.8,
Cc1cccc(C(=O)N[C@H](C(=O)OCc2cc(=O)n3c(n2)sc2ccccc23)C(C)C)c1,8.6,98.1*,0.1,16.9,3.1,0.6,
CN(C)CCn1c(=O)n(Cc2ccco2)c(=O)c2c3c(sc21)CCCCC3,-23.6,-2.2,26.5,/,/,/,
COCCNC(=O)c1ccc(-c2cn[nH]c2)c2ccoc12,/,67.5*,-1.0,1.7,0.3,1.1,
COc1cccc(C(=O)NN2CC(O)=C(c3nc(C)cs3)C2=N)c1,-3.9,1.6,-0.3,0.3,/,/,
CCNc1nc(NCC)nc(C(=O)NN)n1,-1.0,91.0*,5.6,/,4.9,6.4,
O=C(CCN1CCN(c2ccccc2)CC1)N/N=C/c1ccc(O)c(O)c1O,18.2,78.8*,21.3,65.3*,3.3,1.9,
COc1ccc(N=C2NC(=O)S/C2=C\c2ccc(N(C)C)cc2)cc1,7.1,-4.7,-1.7,/,/,/,
C#CCn1c(=NC(=O)c2ccc(Br)s2)sc2cccc(OC)c21,-3.4,51.8*,/,-1.7,-0.1,-6.0,
CCOC(=O)C1CCN(Cc2cn[nH]c2-c2ccc(C)cc2)CC1,-7.8,0.6,-0.4,/,/,/,
CCOc1ccc(-c2nnc(SCC(=O)Nc3ccc4c(c3)c3ccccc3n4CC)n2N)cc1,-0.8,59.4*,1.1,/,1.4,2.1,
O=c1ccc(-c2ccc([N+](=O)[O-])cc2)nn1-c1ccccc1,4.8,-1.8,-1.6,-2.1,/,/,
SMILES,HCV NS3 hel inh,DNMT1 block,NSD2 inh,Casp6 inh,DNMT1 inh conf,DNMT1 interf,others
C[C@H](CO)N1C[C@H](C)[C@H](CN(C)Cc2ccncc2)Oc2cc(Br)ccc2S1(=O)=O,/,/,/,-3.4,/,/,
CCOc1cc(-c2noc(N)c2C#N)cc(OCC)c1OCC,-9.2,-4.4,1.0,/,/,/,
N#Cc1ccc(-c2ccc([C@@H]3[C@@H](CO)N4C(=O)CN(C(=O)Cc5ccccc5)C[C@H]34)cc2)cc1,/,/,/,-1.2,/,/,
COC(=O)CC1OCC=C2CN3CCC45C6=CC(=O)C(=O)C([N+](=O)[O-])=C6NC4C1C2CC35 (stereo not drawn),/,85.5*,/,69.4*,52.6*,-10.2,DNMT1 interf DR=>99
CC1(C)OC2CC3C4CC=C5CC(O)CCC5(C)C4CCC3(C)C2(C(=O)CO)O1 (stereo not drawn),/,66.5*,-4.1,-0.3,1.6,3.5,
O=C(Cn1c(=O)n(Cc2ccco2)c(=O)c2c3c(sc21)CCCCC3)Nc1ccccc1,14.3,93.2*,44.0,/,13.1,2.3,
O=C(C[C@@H]1C=C[C@@H](NS(=O)(=O)c2ccc(F)cc2)[C@H](CO)O1)NCc1ccccc1F,/,/,/,-2.1,/,/,
CC(=O)OCCn1c(C)[n+](CCOC(C)=O)c2cc(Cl)c(Cl)cc21,11.9,-0.6,0.3,1.4,/,/,
O=C(CN1C(=O)S/C(=C\c2ccccn2)C1=O)Nc1ccccc1,-1.5,24.6,-1.3,-3.7,/,/,
CCC(=O)Nc1ccc2c(c1)C(=O)N(C)[C@H]1CC[C@@H](CC(=O)Nc3cccc(OC)c3)O[C@@H]1CO2,/,/,/,1.3,/,/,
O=C(COC(=O)C1CC2C=CC1C2)NCc1ccc(F)cc1 (stereo not drawn),-2.6,-2.0,2.0,/,/,/,
Cc1ccc(CN2C(=O)CCC2C(=O)NCc2ccc3c(c2)OCO3)cc1 (stereo not drawn),4.7,90.7*,0.1,/,-0.5,3.8,
CCc1c(C#N)c(N)nc(SCC(=O)OCc2ccccc2)c1C#N,-13.1,3.0,-0.4,/,/,/,
CN(c1ccccc1)c1ccc(/C=C(\CCC(=O)O)c2nc3ccccc3s2)cc1[N+](=O)[O-],15.1,73.7*,22.8,37.9*,26.9,-3.7,DNMT1 interf DR=>99
COCC#Cc1ccc([C@@H]2[C@H]3CN(C(=O)C4CC4)CC(=O)N3[C@H]2CO)cc1,/,/,/,1.0,/,/,
O=c1cc(CCl)nc2sc3ccccc3n12,4.4,62.0*,/,9.7,3.1,-2.5,
Cc1ccc2cc3cc(C(=O)NCc4ccc5c(c4)OCO5)oc3nc2c1,-4.4,53.8*,2.3,/,-0.5,-7.5,
CCc1ccc(/C(C)=N/NC(=O)CNC(=O)/C=C/c2ccccc2OC)cc1,-15.1,-1.4,12.2,0.4,/,/,
CCNC(=O)Nc1ccc2c(c1)C(=O)N(C)[C@H]1CC[C@@H](CC(=O)NCc3ccccc3F)O[C@@H]1CO2,/,/,/,-1.3,/,/,
Cc1ccc(C)c(NC(=S)N(C)C)c1,1.9,2.2,1.5,-2.1,/,/,
CCCN(CC1CC1)c1nc(N)c2c(N)nc(OC)cc2c1C#N,-2.1,52.0*,4.1,/,9.7,7.0,
O=C(Nc1ccc(F)cc1)N[C@H]1CC[C@H](CC(=O)N2CCCCC2)O[C@H]1CO,/,/,/,1.1,/,/,
CCc1nc(N=Nc2c(O)[nH]c3ccccc23)c2c3c(sc2n1)CCC3,-10.3,64.4*,3.5,0.4,1.9,-3.7,
